This note sets out measurements from ChEMBL document CHEMBL1914368, “Imidazo[1,5-a]quinoxalines as irreversible BTK inhibitors for the treatment of rheumatoid arthritis” (Bioorg Med Chem Lett, 2011).

For data set [1], the target named is T1, Tyrosine-protein kinase BTK (Homo sapiens, UniProt Q06187). Kind of data set: Inhibition of human full-length BTK expressed in Sf9 cells using FAM-Srctide peptide as substrate preincubated for 60 mins measured after 60 mins by TR-FRET Assay. Put shortly: (§1)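 The compound was pre-incubated with the kinase before the enzymatic reaction was started. IC50 values are averages of two or more determinations.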
T1 sequence (Q06187 whole entry): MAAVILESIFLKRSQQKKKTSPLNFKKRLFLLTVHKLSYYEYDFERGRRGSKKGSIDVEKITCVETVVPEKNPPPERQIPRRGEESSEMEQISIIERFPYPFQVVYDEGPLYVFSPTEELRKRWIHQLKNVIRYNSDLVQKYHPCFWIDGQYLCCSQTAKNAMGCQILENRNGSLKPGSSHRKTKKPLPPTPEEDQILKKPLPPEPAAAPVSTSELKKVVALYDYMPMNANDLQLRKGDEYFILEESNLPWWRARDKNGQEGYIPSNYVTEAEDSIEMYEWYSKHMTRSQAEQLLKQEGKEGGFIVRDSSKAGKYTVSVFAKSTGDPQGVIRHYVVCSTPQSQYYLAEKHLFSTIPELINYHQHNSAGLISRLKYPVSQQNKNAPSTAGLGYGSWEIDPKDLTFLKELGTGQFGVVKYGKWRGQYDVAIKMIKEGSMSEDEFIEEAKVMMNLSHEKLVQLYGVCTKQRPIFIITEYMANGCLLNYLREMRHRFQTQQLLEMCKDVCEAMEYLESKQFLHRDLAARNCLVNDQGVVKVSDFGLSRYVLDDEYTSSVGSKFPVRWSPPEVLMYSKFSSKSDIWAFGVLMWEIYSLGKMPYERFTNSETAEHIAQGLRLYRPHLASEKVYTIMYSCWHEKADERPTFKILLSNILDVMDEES
On the technique in general: TR-FRET usually uses a lanthanide donor and a delayed reading to cut background.

The target of data set [2] is T1, Tyrosine-protein kinase BTK. Kind of data set: Inhibition of human full-length BTK expressed in Sf9 cells using FAM-Srctide peptide as substrate after 60 mins by TR-FRET Assay.
Data set [3] in a line: Clearance in mouse at 2 mg/kg, iv. In kind it is ADME, organism-based. Also on record: dose 2 mg/kg, route intravenous. As to conditions: in vivo.
A short description of data set [4]: Half life in mouse at 2 mg/kg, iv. The format is ADME, organism-based. Details: dose 2 mg/kg, route intravenous. As to conditions: in vivo.
The target in data set [5] is T2, Aryl hydrocarbon receptor (Mus musculus, UniProt P30561).
T2 sequence (P30561 whole entry): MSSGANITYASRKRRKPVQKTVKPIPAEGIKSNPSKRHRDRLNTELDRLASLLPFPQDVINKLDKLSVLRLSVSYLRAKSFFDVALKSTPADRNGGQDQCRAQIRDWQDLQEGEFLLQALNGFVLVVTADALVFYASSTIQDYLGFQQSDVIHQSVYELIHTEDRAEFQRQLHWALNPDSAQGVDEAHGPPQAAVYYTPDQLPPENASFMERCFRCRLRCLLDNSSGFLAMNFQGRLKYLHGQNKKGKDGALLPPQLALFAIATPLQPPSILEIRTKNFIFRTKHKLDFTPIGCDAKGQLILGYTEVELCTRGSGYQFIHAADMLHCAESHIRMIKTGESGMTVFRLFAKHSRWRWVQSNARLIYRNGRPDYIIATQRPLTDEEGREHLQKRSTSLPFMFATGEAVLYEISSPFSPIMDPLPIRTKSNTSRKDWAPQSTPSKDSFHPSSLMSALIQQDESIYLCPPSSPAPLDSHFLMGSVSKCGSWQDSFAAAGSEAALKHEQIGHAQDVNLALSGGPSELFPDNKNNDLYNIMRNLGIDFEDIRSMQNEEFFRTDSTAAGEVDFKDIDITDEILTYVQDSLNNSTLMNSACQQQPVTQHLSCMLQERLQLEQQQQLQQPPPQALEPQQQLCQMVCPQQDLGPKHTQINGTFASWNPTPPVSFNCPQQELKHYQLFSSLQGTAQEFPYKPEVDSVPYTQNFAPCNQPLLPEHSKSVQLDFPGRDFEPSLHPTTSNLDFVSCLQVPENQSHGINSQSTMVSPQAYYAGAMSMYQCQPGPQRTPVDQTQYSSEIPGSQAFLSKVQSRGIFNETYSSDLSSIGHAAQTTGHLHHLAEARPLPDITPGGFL
Kind of data set: Agonist activity at Ah receptor in genetically engineered mouse cells expressing firefly luciferase gene by CALUX transactivational assay. In kind it is functional.

Data set [6] is described as follows: AUC (0 to infinity) in mouse at 10 mg/kg, po. Also on record: time infinity, dose 10 mg/kg, route oral. As to conditions: plasma. The format is ADME, organism-based.
The target in data set [7] is T3, Proto-oncogene tyrosine-protein kinase Src (Homo sapiens, UniProt P12931). Kind of data set: Inhibition cSRC expressed in Sf9 cells preincubated for 60 mins measured after 60 mins by TR-FRET Assay.
T3 sequence (P12931 2-536 limits assumed): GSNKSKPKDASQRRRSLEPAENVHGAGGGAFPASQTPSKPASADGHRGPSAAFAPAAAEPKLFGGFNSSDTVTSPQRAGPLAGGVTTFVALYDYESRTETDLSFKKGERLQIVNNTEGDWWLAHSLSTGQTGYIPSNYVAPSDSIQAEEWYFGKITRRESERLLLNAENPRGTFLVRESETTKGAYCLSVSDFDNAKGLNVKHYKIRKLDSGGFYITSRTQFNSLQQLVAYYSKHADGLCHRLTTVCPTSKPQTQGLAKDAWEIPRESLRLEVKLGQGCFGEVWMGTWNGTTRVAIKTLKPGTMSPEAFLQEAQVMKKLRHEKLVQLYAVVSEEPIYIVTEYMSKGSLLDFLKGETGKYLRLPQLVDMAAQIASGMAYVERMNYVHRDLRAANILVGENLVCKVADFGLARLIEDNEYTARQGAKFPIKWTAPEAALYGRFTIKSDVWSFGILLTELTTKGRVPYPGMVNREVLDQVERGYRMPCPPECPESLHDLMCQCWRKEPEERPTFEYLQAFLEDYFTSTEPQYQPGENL
Data set [8] is described as follows: Inhibition of anti-IgM-stimulated human B cell proliferation assessed as [3H]thymidine incorporation preincubated for 30 mins measured after 3 days. As to conditions: Homo sapiens, B-cell; read-out: IC50. In kind it is functional, cell-based. In general terms: Uptake of a labelled nucleoside into DNA is a usual measure of proliferation.
A short description of data set [9]: Cmax in mouse at 10 mg/kg, po. As to conditions: in vivo. Also on record: dose 10 mg/kg, route oral. In kind it is ADME, organism-based.
In data set [10] the target is T4, Epidermal growth factor receptor (Homo sapiens, UniProt P00533). Put plainly: Inhibition of EGFR preincubated for 60 mins measured after 60 mins by TR-FRET Assay.
T4 sequence (P00533 whole entry): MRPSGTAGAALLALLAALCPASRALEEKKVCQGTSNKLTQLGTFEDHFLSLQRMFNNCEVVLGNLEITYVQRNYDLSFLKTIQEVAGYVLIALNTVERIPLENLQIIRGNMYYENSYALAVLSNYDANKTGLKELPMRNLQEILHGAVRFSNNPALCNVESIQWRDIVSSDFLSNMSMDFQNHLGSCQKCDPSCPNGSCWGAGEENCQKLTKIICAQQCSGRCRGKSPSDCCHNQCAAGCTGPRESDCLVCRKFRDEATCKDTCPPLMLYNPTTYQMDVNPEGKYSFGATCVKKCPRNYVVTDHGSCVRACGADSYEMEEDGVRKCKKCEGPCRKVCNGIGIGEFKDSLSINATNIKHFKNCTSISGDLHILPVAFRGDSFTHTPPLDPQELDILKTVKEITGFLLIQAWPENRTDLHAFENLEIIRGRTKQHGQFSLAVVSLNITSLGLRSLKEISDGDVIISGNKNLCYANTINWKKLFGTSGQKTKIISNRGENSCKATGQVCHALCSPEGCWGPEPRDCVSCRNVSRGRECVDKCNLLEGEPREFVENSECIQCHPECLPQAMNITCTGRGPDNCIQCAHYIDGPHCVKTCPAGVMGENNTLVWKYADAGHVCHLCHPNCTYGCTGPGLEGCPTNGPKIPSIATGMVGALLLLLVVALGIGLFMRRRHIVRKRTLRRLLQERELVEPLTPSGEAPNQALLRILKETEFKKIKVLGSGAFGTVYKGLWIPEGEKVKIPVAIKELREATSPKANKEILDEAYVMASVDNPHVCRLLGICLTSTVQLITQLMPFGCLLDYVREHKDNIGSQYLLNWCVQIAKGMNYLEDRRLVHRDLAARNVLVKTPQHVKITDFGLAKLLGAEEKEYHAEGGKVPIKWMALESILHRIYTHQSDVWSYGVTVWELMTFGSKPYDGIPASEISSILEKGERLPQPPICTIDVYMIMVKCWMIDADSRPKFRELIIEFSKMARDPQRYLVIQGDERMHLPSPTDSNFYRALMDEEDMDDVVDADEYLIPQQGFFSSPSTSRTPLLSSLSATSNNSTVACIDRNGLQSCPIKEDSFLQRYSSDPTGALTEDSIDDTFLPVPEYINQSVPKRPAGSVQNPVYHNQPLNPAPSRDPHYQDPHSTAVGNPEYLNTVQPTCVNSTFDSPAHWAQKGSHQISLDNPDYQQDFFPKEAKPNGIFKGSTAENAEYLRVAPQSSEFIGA
Data set [11] has as its target T4, Epidermal growth factor receptor. Kind of data set: Inhibition of EGFR after 60 mins by TR-FRET Assay.
For data set [12], the target named is T5, Tyrosine-protein kinase Lyn (Homo sapiens, UniProt P07948). Put plainly: Inhibition of LYN-A expressed in Sf9 cells after 60 mins by TR-FRET Assay.
T5 sequence (P07948 whole entry): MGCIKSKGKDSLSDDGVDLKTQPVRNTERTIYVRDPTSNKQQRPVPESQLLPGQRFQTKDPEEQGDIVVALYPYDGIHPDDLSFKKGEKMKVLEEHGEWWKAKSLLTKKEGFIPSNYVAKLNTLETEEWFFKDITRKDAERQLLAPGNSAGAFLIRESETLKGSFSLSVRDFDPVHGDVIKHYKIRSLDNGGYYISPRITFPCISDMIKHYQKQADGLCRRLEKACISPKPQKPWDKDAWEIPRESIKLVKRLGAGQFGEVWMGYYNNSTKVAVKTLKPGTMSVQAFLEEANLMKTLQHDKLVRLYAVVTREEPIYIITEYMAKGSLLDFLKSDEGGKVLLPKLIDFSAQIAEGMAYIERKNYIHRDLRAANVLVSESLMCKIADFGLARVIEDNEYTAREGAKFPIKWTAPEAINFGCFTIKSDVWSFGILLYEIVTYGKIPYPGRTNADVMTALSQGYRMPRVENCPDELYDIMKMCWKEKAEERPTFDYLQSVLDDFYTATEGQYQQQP
The nature of data set [13]: AUC (0 to infinity) in mouse at 2 mg/kg, iv. In kind it is ADME, organism-based. As to conditions: plasma. Also on record: time infinity, dose 2 mg/kg, route intravenous.
In data set [14] the target is T5, Tyrosine-protein kinase Lyn. Kind of data set: Inhibition of LYN-A expressed in Sf9 cells preincubated for 60 mins measured after 60 mins by TR-FRET Assay. The method, boiled down:
as §1

A short description of data set [15]: Half life in mouse at 10 mg/kg, po. The format is ADME, organism-based. Also on record: dose 10 mg/kg, route oral. As to conditions: in vivo.
A short description of data set [16]: Tmax in mouse at 10 mg/kg, po. The format is ADME, organism-based. Details: dose 10 mg/kg, route oral. As to conditions: in vivo. Put shortly:
(§2)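 Mouse pharmacokinetics from single dosing at 2 mg/kg iv and 10 mg/kg po. The study derived AUC, T1/2, clearance, Vss, Tmax, Cmax and oral bioavailability (%F) from the paired iv and po arms.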

In data set [17] the target is T3, Proto-oncogene tyrosine-protein kinase Src. Kind of data set: Inhibition cSRC expressed in Sf9 cells after 60 mins by TR-FRET Assay.
Data set [18] concerns the target Tyrosine-protein kinase Lck (Homo sapiens, UniProt P06239). Put plainly: Inhibition of C-terminal His6-tagged human full-length LCK expressed in Sf9 cells preincubated for 60 mins measured after 60 mins by TR-FRET Assay.
A short description of data set [19]: Oral bioavailability in mouse at 10 mg/kg. The format is ADME, organism-based. As to conditions: in vivo. Put shortly:
as §2

The nature of data set [20]: Volume of distribution at steady state in mouse at 2 mg/kg, iv. The format is ADME, organism-based. Also on record: dose 2 mg/kg, route intravenous. As to conditions: in vivo, read-out: Vdss. The method, boiled down: as §2

Tyrosine-protein kinase Lck, sequence (P06239 whole entry): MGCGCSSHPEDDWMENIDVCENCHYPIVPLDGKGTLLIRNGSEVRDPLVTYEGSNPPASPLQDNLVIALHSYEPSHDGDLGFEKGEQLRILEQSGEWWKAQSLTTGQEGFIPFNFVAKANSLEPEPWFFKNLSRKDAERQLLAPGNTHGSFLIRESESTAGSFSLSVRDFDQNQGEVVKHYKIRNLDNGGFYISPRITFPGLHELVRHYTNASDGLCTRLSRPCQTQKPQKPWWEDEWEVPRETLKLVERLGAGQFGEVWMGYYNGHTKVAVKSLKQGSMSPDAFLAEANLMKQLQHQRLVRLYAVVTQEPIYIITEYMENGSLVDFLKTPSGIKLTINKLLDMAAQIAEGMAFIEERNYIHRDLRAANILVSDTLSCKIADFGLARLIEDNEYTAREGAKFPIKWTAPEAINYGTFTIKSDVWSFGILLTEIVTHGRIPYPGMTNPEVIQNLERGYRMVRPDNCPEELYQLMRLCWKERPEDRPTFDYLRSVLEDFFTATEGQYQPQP

As for `Cc1ccc(F)cc1Nc1nc2cc(Cl)c(N(C)C(=O)/C=C/CN(C)C)cc2n2cncc12`, the IC50 in data set [1] was 2.6 nM; in data set [2], 3.98 nM; in data set [7] it was 410 nM; in data set [8] it was 5.84 nM; in data set [10], 3.35 nM; in [11] it was 68 nM. Further, the IC50 was 3390 nM in [12], 3020 nM in data set [14], 1620 nM in data set [17] and 2790 nM in data set [18]. This compound returned a clearance in data set [3] of 26.6 mL/min/kg. For the same compound, the half-life is 2.2 h in data set [4] and 2.7 h in [15]. This compound also had a concentration giving a half-maximal response (EC50) in [5] of more than 10000 nM. Moreover, the area under the curve AUC(0-inf) was determined as 3620 ng·h/mL in data set [6] and 1120 ng·h/mL in [13]. In addition, the Cmax in data set [9] was found to be 454 ng/mL. Further, the Tmax in [16] was determined as 3 h. Moreover, the bioavailability in data set [19] turned out to be 58%. In addition, the Vd in [20] amounted to 4.51 L/kg.

With `Cc1cc(F)ccc1Oc1nc2ccc(N(C)C(=O)/C=C/CN(C)C)cc2n2cncc12`, the IC50 in data set [2] turned out to be 6.58 nM; in data set [8], 228 nM; in data set [12] it was 3730 nM. In [5], this compound had an EC50 of more than 10000 nM.

In the case of `Cc1ccc(F)cc1Nc1nc2ccc(N(C)C(=O)/C=C/CN(C)C)cc2n2cncc12`, the IC50 in data set [2] is 3.33 nM; in data set [8], 4.88 nM; in [12] it was 1420 nM. In addition, the concentration for a half-maximal effect (EC50) in data set [5] was more than 10000 nM.

In [5], `Clc1cc2c(cc1Cl)Oc1cc(Cl)c(Cl)cc1O2` [2,3,7,8-TETRACHLORODIBENZO-P-DIOXIN] yielded a concentration giving a half-maximal response (EC50) of 0.03 nM.

What is called IC50 is the concentration needed to halve the response being measured. Usually clearance stands for a measure of how efficiently the substance is removed, as volume per time. Read a low clearance as a low capacity for elimination. In general, half-life refers to the time needed for the level to fall by half in the phase considered. A higher half-life goes with slow decline. As a reminder, the EC50 is the concentration at which the effect is half-maximal. Low values mean a more potent agent, high ones a less potent agent. As usually defined, the AUC(0-inf) is total exposure, with the tail of the curve extrapolated. A low value points to less exposure. A word on the Cmax: it is the highest concentration seen after dosing. The Tmax is the time at which the peak concentration occurs. A word on the bioavailability: it is dose-corrected exposure relative to a reference, in per cent.
